Experimental data as given in ChEMBL document CHEMBL3085705, “Design, chemical synthesis of 3-(9H-fluoren-9-yl)pyrrolidine-2,5-dione derivatives and biological activity against enoyl-ACP reductase (InhA) and Mycobacterium tuberculosis” (2013).

What was measured:
Format in all cases: functional
[1] = tested on: Mycobacterium tuberculosis; assay: Antimicrobial activity against streptomycin, isoniazid, rifampicin and ethambutol-resistant Mycobacterium tuberculosis clinical isolate by two-fold serial dilution method
How it was run: (§1)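 Compounds dissolved in DMSO. Single colony grown in Middlebrook 7H9 with 0.05% Tween 80 and 10% OADC at 37 °C, no shaking, to ~10^8 CFU/mL (OD600 0.8–1.0). Diluted to ~10^7 CFU/mL; 1 μL streaked onto 7H11 agar (0.5% glycerol, 10% OADC) with two-fold serial compound dilutions. MIC is the lowest concentration inhibiting growth. Repeated three times.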

[2] = tested on: Mycobacterium tuberculosis; assay: Antimicrobial activity against streptomycin, isoniazid, rifampicin, ethambutol, pyrazinamide and ethionammide-resistant Mycobacterium tuberculosis clinical isolate by two-fold serial dilution method; how it was run: as §1
[3] = tested on: Mycobacterium tuberculosis; assay: Antimicrobial activity against streptomycin, isoniazid, rifampicin, ethambutol, pyrazinamide, ethionammide and capreomicinl-resistant Mycobacterium tuberculosis clinical isolate by two-fold serial dilution method; how it was run: as §1

Measured: MIC

O=C(CC(C(=O)O)C1c2ccccc2-c2ccccc21)Nc1cc(Cl)cc(Cl)c1 (stereo not drawn)
4.7 µM: all assays above
